Screens (PubChem BioAssay)
Compounds with a hit are over-represented: about 2.7% of the library has one in this group of screens.
sPLA2-III inh: Blocks human group III sPLA2 activity; actives 0.56% (n = 370,000); QFRET BODIPY PC-A2 liposome hydrolysis, fluorescence; Q9NZ20; inhibition, % at 12.2 µM;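 active = inhibition above mean plus 3 SD of compounds lying within the high and low control bounds, cut at about 19% in these data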;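 also: 0% = median of test compound wells and 100% = no enzyme DMSO wells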
Target sequence (Q9NZ20 whole entry, looked up): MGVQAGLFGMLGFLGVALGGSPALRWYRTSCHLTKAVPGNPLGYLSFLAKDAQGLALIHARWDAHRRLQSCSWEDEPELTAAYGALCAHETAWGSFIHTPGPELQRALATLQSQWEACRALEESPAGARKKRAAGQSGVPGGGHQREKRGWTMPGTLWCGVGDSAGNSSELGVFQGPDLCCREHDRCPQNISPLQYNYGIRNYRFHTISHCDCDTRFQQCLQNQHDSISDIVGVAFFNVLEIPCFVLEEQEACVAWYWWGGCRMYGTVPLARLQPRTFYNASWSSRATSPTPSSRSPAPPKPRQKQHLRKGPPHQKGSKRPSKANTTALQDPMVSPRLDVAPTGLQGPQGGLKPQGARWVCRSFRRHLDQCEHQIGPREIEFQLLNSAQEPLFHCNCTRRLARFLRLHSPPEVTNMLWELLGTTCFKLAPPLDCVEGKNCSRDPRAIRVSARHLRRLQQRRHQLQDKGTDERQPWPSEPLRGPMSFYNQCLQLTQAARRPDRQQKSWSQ
ASAP1 GAP inh: inhibitors of human ASAP1 ArfGAP activity; ASAP1-stimulated ARF1 GTP hydrolysis, GDP FP detection; actives 0.19% (n = 360,000); inhibition, % at 16.5 µM; in the data active = inhibition above about 25%;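 also: 0% = vehicle with enzyme and substrate and 100% = no enzyme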
NR1D1 modulator: modulators of human Rev-erb alpha DNA binding; P20393; Rev-erbα–FITC-DNA binding, fluorescence polarization, 90 min; activity, % at 10 µM; actives 0.79% (n = 370,000);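 active = activity above about 14%, limit read from the data; passing the limit was not always enough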;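 also: 0% = DMSO wells with 35 nM protein and 100% = DMSO wells with 750 nM protein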
MsrA act: activators of bovine methionine sulfoxide reductase A; purified bovine MsrA, absorbance read-out; actives 0.3% (n = 360,000); activation, % at 10.6 µM; in the data active = activation above about 7.5%;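 also: 0% = vehicle and 100% = reference activator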
MsrA inh: inhibitors of bovine MsrA. purified bovine MsrA, absorbance read-out. inhibition, % at 15.5 µM. actives 0.75% (n = 360,000). AID 651718; in the data active = inhibition above about 4.5%;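 also: 0% = vehicle wells with enzyme and 100% = reference inhibitor wells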
ARFGAP1 inh: inhibitors of rat ARFGAP1 | Arfgap1-stimulated ARF1 GTP hydrolysis, GDP FP detection | inhibition, % at 16.5 µM | actives 0.26% (n = 360,000) | Q62848;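 active = inhibition above a per-plate limit, mean inhibition of low control wells plus 3 SD, cut at about 25% in these data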;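 also: 0% = DMSO wells with enzyme and 100% = wells lacking Arfgap1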
Target sequence (Q62848 1-136 limits assumed): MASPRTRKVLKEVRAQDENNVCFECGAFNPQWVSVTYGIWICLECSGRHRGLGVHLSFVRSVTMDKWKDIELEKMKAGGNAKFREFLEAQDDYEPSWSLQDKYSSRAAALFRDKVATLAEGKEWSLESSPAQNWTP
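System: truncated rat Arfgap1 GAP domain / Benchmarks: high control wells lacking Arfgap1, low control full reaction with DMSO / Times: compound-enzyme preincubation 20 min, reaction 120 min, detection 60 min, 25 °C / Repeats: one replicate per compound / Also added: human ARF1(Δ1-17)-GTP substrate / Measured by: Tracer-displacement fluorescence polarization with EDTA stop, 620/688 nm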
NR1D1 mod conf: Rev-erb alpha (human) modulation, hit confirmation. shares compounds with NR1D1 modulator. Rev-erb alpha FITC-DNA binding, fluorescence polarization, 90 min. activation, % at 25 µM. actives 61% (n = 3,000). AID 1259319;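 active = activation at or above a set limit, or at least 3 SD above the negative control mean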;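 also: 0% = 35 nM protein with DMSO and 100% = 750 nM protein high control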
RORg counter: affects RORgamma DNA binding in a Rev-erb alpha counter-screen; AID 1259320; shares compounds with NR1D1 modulator; IC50, µM; actives 8% (n = 910); purified RORgamma protein-FITC-DNA binding, fluorescence polarization;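 active = Compounds whose fitted half-maximal concentration for disrupting protein-DNA binding is below 10 micromolar; the record names Rev-erb in its text, so the target is in doubt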
* hit, by the source's call; i = inactive; · = no result shown.

SMILES	sPLA2-III inh	ASAP1 GAP inh	NR1D1 modulator	MsrA act	MsrA inh	ARFGAP1 inh	NR1D1 mod conf	RORg counter
Cc1nn(C)c(Cl)c1/C=N/OC(=O)c1ccc(F)cc1	-3	6	-5	1	-2	-8	·	·
CCOC(=O)c1cnc(SCC(=O)N2CCc3ccccc32)nc1N	3	2	49*	4	0	12	7	·
CC(=O)c1ccc(N2CCN(S(=O)(=O)c3ccc4c(c3)NC(=O)CO4)CC2)cc1	5	1	38*	-1	1	7	22*	·
COc1ccc(/C=N\NC(=O)c2ccccc2[N+](=O)[O-])cc1COc1c(F)c(F)c(F)c(F)c1F	-10	6	20*	-3	0	7	14	·
CN(CCO)c1cccc2c1S(=O)(=O)N(Cc1cn(Cc3cccc(F)c3)nn1)Cc1ccccc1O2	5	·	1	·	·	·	·	·
N#Cc1cnn2c1nc(N1CCCCC1)c1ccccc12	4	5	32*	-8	1	0	3	·
Cc1sc2c(c1C)c(=O)n(-c1ccc(Cl)cc1)c(=O)n2Cc1cc(=O)n2ccccc2n1	6	-4	37*	3	-1	-6	27*	·
CCCCNS(=O)(=O)CC1NCc2ccc(C)cc21 (stereo not drawn)	0	·	-4	·	·	·	·	·
CCOC(=O)c1nn(-c2ccc(Cl)cc2)c2nc(-c3ccc(C)cc3)c(C#N)c(=O)n12	-2	2	36*	1	1	0	37*	>40
CCCCOCCCNC(=O)C[C@H]1C(=O)N(Cc2ccc(OC)cc2)C2=CCCC[C@@]21C(=O)OCC	-2	·	4	·	·	·	·	·
Nc1c(C(=O)Nc2ccccc2F)sc2nc(Cc3ccccc3)cc(C(F)(F)F)c12	3	-2	108*	-3	0	-2	81*	·
S=c1[nH]nc(-c2cc(-c3ccccc3)n[nH]2)n1N=Cc1c[nH]c2ccccc12	-15	·	0	·	·	·	·	·
O=C(NCc1ccc(-c2nc3ccccc3s2)cc1)c1ccc(Br)o1	5	14	21*	-2	3	-2	13	·
O=C(COc1ccc2c(-c3ccccc3)cc(=O)oc2c1)Nc1ccc(CCO)cc1	5	1	53*	-5	3	9	25*	·
C[n+]1cc(C(O)(c2ccccc2)c2ccccc2)n2ccccc21	5	·	-3	·	·	·	·	·
C[C@]12C=CC(=O)C=C1CCC1C2[C@@H](O)C[C@@]2(C)C1CC[C@]2(O)C(=O)COC(=O)CCC(=O)O (stereo partly drawn)	·	·	0	·	·	·	·	·
COc1ccc(-c2nnc(SCC(=O)NN=C(C)c3cccc4ccccc34)n2-c2ccc(C)cc2)cc1	0	·	4	·	·	·	·	·
CN1C(=O)c2cccc3c(N(C)C)ccc(c23)C1=O	-2	6	27*	-5	0	-1	29*	·
Cc1cc(=O)oc2cc(NC(=O)c3cccc(F)c3)ccc12	0	6	50*	-4	0	-16	60*	>40
O=C1OC(c2ccccc2)(c2ccccc2)c2ccsc21	-19	-1	23*	6	-1	4	20*	·
C[C@]12C=CC(=O)C=C1CCC1C2[C@@H](O)C[C@@]2(C)C1CC[C@]2(O)C(=O)CO (stereo partly drawn)	·	·	-5	·	·	·	·	·
c1ccc(-c2nc3ccccc3c3nc4ccccc4n23)cc1	-19	-1	22*	2	0	-6	-2	·
CCCCN1C[C@@H](COCc2ccccc2)Oc2cc(F)ccc2S1(=O)=O	1	·	-2	·	·	·	·	·
CC(=O)N1CCN=C1SCc1ccccc1Cl	5	-4	-4	-1	-1	-6	·	·
O=C(NCCC1=CCCCC1)C1CCN(S(=O)(=O)c2ccccc2[N+](=O)[O-])CC1	-4	·	6	·	·	·	·	·
SMILES	sPLA2-III inh	ASAP1 GAP inh	NR1D1 modulator	MsrA act	MsrA inh	ARFGAP1 inh	NR1D1 mod conf	RORg counter
COc1ccc(NC(=O)c2sc3ncnc(N4CCN(c5ccccn5)CC4)c3c2C)cc1Cl	0	13	28*	1	2	16	20*	·
CCOC(=O)c1ccc(CNC(=O)CSc2nc(NC(=O)c3ccccc3)c3c(C)c(C)oc3n2)cc1	2	11	27*	1	0	-3	37*	>40
COc1cccc(CNC(=O)CCCn2c(=S)[nH]c3cc4c(cc3c2=O)OCO4)c1	8	-7	86*	-3	0	17	57*	>40
CCOC(=O)CSc1nc2cc3c(cc2cc1C#N)OCO3	0	-11	66*	2	0	11	36*	>40
CN(CC(=O)Nc1ccc(F)cc1)C(=O)COC(=O)CNC(=O)c1sc2ccccc2c1Cl	0	8	23*	-2	-2	12	9	·
COc1ccc(C2CC(=O)C(c3ccc(Cl)c(Cl)c3)=CN2Cc2ccccc2)cc1 (stereo not drawn)	-2	8	-7	·	-1	-12	·	·
CC(=O)c1cnc2c(-c3cccc(Br)c3)cnn2c1C	-11	-13	30*	-4	1	2	34*	>40
COc1ccccc1NC(=O)c1oc2ccccc2c1NC(=O)c1ccco1	2	-2	27*	-3	-1	0	13	·
CCCn1c(=S)[nH]c2cc(C(=O)NCc3ccccc3OC)ccc2c1=O	6	8	36*	1	0	3	27*	·
COc1ccc(C(=O)COC(=O)c2cc(=O)[nH]c3ccccc23)c(OC)c1	3	9	77*	-5	1	2	37*	>40
O=C(CCc1ccccc1)N[C@H]1[C@H](OC(=O)c2ccco2)CCC[C@]12C(=O)N(Cc1ccccc1)c1ccccc12	-7	·	2	·	·	·	·	·
Cc1cc(Br)cn2c(Cc3cccc(F)c3)c(-c3ccc(C#N)cc3)nc12	5	2	27*	-1	-1	10	13*	·
COc1ccccc1CN1CC(C(=O)NCc2nccn2C)CCC1=O (stereo not drawn)	2	-3	20*	-3	0	-2	4	·
COc1ccc2c(C)cc(SCC(=O)Nc3ncc(Cl)cc3Cl)nc2c1	13	-14	119*	-10	-1	9	56*	>40
CN(C)c1ccc(N=Nc2ccccc2C(=O)OCC(=O)NCC2CCCCC2)cc1	14	-1	29*	-1	0	9	36*	>40
CCOc1ccc(NC(=O)CSc2nc(C3CC3)nc3ccccc23)cc1	2	7	129*	-13	0	-2	59*	>40
O=[N+]([O-])c1ccc(-c2nc3ccc([N+](=O)[O-])cc3[nH]2)cc1	-6	12	-3	-8	1	-4	·	·
